According to PubChem BioAssay AID652250 (Vanderbilt Specialized Chemistry Center, 2013):
Active and inactive are the calls of the source.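 How the source made its calls: active means compounds leaving under half of the peptide-driven platelet calcium rise; inactive means the rest.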

What follows are compounds tested against Proteinase-activated receptor 4 (Homo sapiens) (UniProt Q96RI0) (assay: PAR4 antagonists in human platelets, cell-based, single concentration, washed platelets, Fluo4 calcium (AID 652250)). Conditions: PAR4-AP calcium Fluo4 fluorescence.
Chain of Proteinase-activated receptor 4 (Homo sapiens) (Q96RI0 whole entry, looked up): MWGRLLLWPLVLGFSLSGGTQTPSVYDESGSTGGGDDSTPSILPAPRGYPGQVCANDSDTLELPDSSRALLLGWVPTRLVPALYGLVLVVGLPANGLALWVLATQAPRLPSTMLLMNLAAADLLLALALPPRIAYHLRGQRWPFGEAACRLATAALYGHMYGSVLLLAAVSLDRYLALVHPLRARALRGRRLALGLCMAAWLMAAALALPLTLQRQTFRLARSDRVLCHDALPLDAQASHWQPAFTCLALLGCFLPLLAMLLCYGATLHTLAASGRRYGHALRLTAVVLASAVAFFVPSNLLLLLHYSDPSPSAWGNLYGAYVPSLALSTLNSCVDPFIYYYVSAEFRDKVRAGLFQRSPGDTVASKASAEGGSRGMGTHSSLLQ
Method in brief: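 Test system: Fluo4-AM-loaded washed human platelets | Input: 10^8 platelets/mL | Signal: Fluorescence at 480/540 nm, 1 s intervals | Controls: PAR4-AP-stimulated DMSO control (100%) | Replication: Triplicate wells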
`COc1ccc(-c2cn(Cc3cccc(S(C)(=O)=O)c3)c3ccccc23)cn1` showed an IC50 of 10 µM. Compound `COc1ccc(-c2cn(Cc3cccc(Cl)c3)c3ccccc23)cn1` has an IC50 of 3.13 µM. For `COc1ccc(-c2cn(Cc3cccc(F)c3)c3ccccc23)cn1`, the IC50 was 3.85 µM.

Same assay, conditions: PAR4-AP calcium Fluo4 fluorescence, at 10 µM, stronger effect = lower value
With `O=C(c1cn(CCOc2ccc(F)cc2)c2ccccc12)C(F)(F)F` the “% of max PAR4-AP calcium response” value was “inactive”. With `Cc1cccc(-n2cc(-c3ccccc3)c3c(N4CCN(c5ccccc5)CC4)ncnc32)c1` the “% of max PAR4-AP calcium response” value was “inactive”. In the case of `O=C(c1cn(CCOc2ccccc2F)c2ccccc12)C(F)(F)F`, the “% of max PAR4-AP calcium response” value is reported as “inactive”. For `O=C(Cn1cc(C(=O)C(F)(F)F)c2ccccc21)NC1CCCC1`, the “% of max PAR4-AP calcium response” value was “inactive”. `OCCCc1cn(-c2ccccc2)c2ccccc12` was tested, and the “% of max PAR4-AP calcium response” value was “inactive”. For `COc1ccccc1OCCCn1cc(C(=O)C(F)(F)F)c2ccccc21`, the “% of max PAR4-AP calcium response” value was “inactive”. For `Cc1c(C)n(CC(O)CNCc2ccccc2)c2ccccc12` (stereo unspecified), the “% of max PAR4-AP calcium response” value was “inactive”. In the case of `OCc1cn(Cc2ccc(Cl)c(Cl)c2)c2ccccc12`, the “% of max PAR4-AP calcium response” value is reported as “inactive”. `Cn1cc(CC(=O)NCCN2CCOCC2)c2ccccc21` was tested, and the “% of max PAR4-AP calcium response” value was “inactive”. `S=C(c1cn(Cc2ccccc2Cl)c2ccccc12)N1CCCC1` was tested, and the “% of max PAR4-AP calcium response” value was “inactive”. For `COc1ccc(C(C[N+](=O)[O-])c2c(-c3ccccc3)n(C)c3ccccc23)cc1` (stereo unspecified), the “% of max PAR4-AP calcium response” value was “inactive”. With `c1ccc(COc2ccc(-c3cn(Cc4ccccc4)c4ccccc34)cc2)cc1` the “% of max PAR4-AP calcium response” value was “inactive”. For `COc1ccc(OC)c(NC(=O)Cc2cn(C)c3ccccc23)c1`, the “% of max PAR4-AP calcium response” value was “inactive”. `CC(C)NC(=O)CCc1cn(Cc2ccccc2)c2ccccc12` was tested, and the “% of max PAR4-AP calcium response” value was “inactive”. With `CCn1ccc(C(=O)Nc2ccc(C(F)(F)F)cc2Cl)n1` the “% of max PAR4-AP calcium response” value was “inactive”. In the case of `Cc1c(C)n(CC(O)CNCCO)c2ccccc12` (stereo unspecified), the “% of max PAR4-AP calcium response” value is reported as “inactive”. For `CC(=O)c1ccc(N2CCN(c3ncnc4c3c(-c3ccccc3)cn4-c3ccccc3)CC2)cc1`, the “% of max PAR4-AP calcium response” value was “inactive”. In the case of `CCN(CCCNC(=O)Cc1cn(C)c2ccccc12)c1ccccc1`, the “% of max PAR4-AP calcium response” value is reported as “inactive”. `O=C(N/N=C/c1cccc2cccnc12)c1ccn(Cc2ccc(Cl)cc2)n1` was tested, and the “% of max PAR4-AP calcium response” value was “inactive”. `O=C(Nc1cccc(Br)c1)c1ccn(C(=O)c2ccc(Cl)cc2)n1` was tested, and the “% of max PAR4-AP calcium response” value was “inactive”. With `COc1ccc2c(c1)c(C(=O)CNc1nccs1)c(C)n2C` the “% of max PAR4-AP calcium response” value was “inactive”. In the case of `CSc1ccc(-c2cn(Cc3ccccc3)c3ccccc23)cn1`, the “% of max PAR4-AP calcium response” value is reported as “inactive”. With `Fc1ccc(Cn2cc(C(=S)N3CCCC3)c3ccccc32)cc1` the “% of max PAR4-AP calcium response” value was “inactive”. For `COc1ccc(-n2nc(C(=O)Nc3cccc(C)n3)c3c4ccccc4n(C)c3c2=O)cc1Cl`, the “% of max PAR4-AP calcium response” value was “inactive”. In the case of `COc1ncc(-c2cn(Cc3ccccc3)c3ccccc23)cn1`, the “% of max PAR4-AP calcium response” value is reported as “inactive”. In the case of `Cc1cc(-c2cn(Cc3ccccc3)c3ccccc23)cnc1F`, the “% of max PAR4-AP calcium response” value is reported as “inactive”. For `O=C(Cn1cc(C(=O)C(F)(F)F)c2cc(Br)ccc21)N1CCCCC1`, the “% of max PAR4-AP calcium response” value was “inactive”. `Clc1ccccc1CNc1ncnc2c1c(-c1ccccc1)cn2-c1ccccc1` was tested, and the “% of max PAR4-AP calcium response” value was “inactive”. With `CCN1CCN(c2ncnc3c2c(-c2ccccc2)cn3-c2ccc(Br)cc2)CC1` the “% of max PAR4-AP calcium response” value was “inactive”. `Cn1cc(C(=O)Cc2ccccc2)c2ccccc21` was tested, and the “% of max PAR4-AP calcium response” value was “inactive”. For `CC(O)CNc1ncnc2c1c(-c1ccccc1)cn2-c1ccccc1` (stereo unspecified), the “% of max PAR4-AP calcium response” value was “inactive”. `COc1ccc(-c2cn(Cc3cccc(-c4ccsc4)c3)c3ccccc23)cn1` was tested, and the “% of max PAR4-AP calcium response” value was “inactive”. For `CCn1ccc(C(=O)Nc2ccc(Cl)cc2Cl)n1`, the “% of max PAR4-AP calcium response” value was “inactive”. `Cc1ccc2c(c1)c(-c1ccccc1)c(-c1ccccc1)n2CC(O)CN1CCOCC1` (stereo unspecified) was tested, and the “% of max PAR4-AP calcium response” value was “inactive”. In the case of `S=C(c1cn(Cc2ccc(Cl)cc2)c2ccccc12)N1CCCC1`, the “% of max PAR4-AP calcium response” value is reported as “inactive”. With `Cc1ccc(C)c(NC(=O)Cn2cc(C(=O)C(F)(F)F)c3ccccc32)c1` the “% of max PAR4-AP calcium response” value was “inactive”. In the case of `CC(=O)n1cc(C(C[N+](=O)[O-])SCc2ccccc2)c2ccccc21` (stereo unspecified), the “% of max PAR4-AP calcium response” value is reported as “inactive”. In the case of `COCCCNC(=O)Cn1cc(C(=O)C(F)(F)F)c2ccccc21`, the “% of max PAR4-AP calcium response” value is reported as “inactive”. For `OCCCNc1ncnc2c1c(-c1ccccc1)cn2-c1ccc(F)cc1`, the “% of max PAR4-AP calcium response” value was “inactive”. For `O=C(Cn1cc(C(=O)C(F)(F)F)c2ccccc21)NC1CCCCCC1`, the “% of max PAR4-AP calcium response” value was “inactive”. `Cc1c(C)n(CC(O)CNc2ccccc2)c2ccccc12` (stereo unspecified) was tested, and the “% of max PAR4-AP calcium response” value was “inactive”. With `COc1ccc2c(c1)c(C(C)=O)c(C)n2-c1cccc(Br)c1` the “% of max PAR4-AP calcium response” value was “inactive”. For `Fc1ccc(CNc2ncnc3c2c(-c2ccccc2)cn3-c2ccc(F)cc2)cc1`, the “% of max PAR4-AP calcium response” value was “inactive”. `COc1ccc2c(c1)c(CC(=O)N1CCC(C(N)=O)CC1)c(C)n2C(=O)c1ccc(Cl)cc1` was tested, and the “% of max PAR4-AP calcium response” value was “inactive”. For `OC(CN1CCCCC1)Cn1c2c(c3ccccc31)CCCC2` (stereo unspecified), the “% of max PAR4-AP calcium response” value was “inactive”. With `c1ccc(-c2ccn(-c3ccccc3)n2)cc1` the “% of max PAR4-AP calcium response” value was “inactive”. `CN(C)c1ccc(-c2cn(Cc3ccccc3)c3ccccc23)cn1` was tested, and the “% of max PAR4-AP calcium response” value was “inactive”. For `CC1CCCCN1C(=O)Cn1cc(C(=O)C(F)(F)F)c2ccccc21` (stereo unspecified), the “% of max PAR4-AP calcium response” value was “inactive”. In the case of `Fc1ccccc1Cn1cc(C(=S)N2CCOCC2)c2ccccc21`, the “% of max PAR4-AP calcium response” value is reported as “inactive”. `O=C(N/N=C/c1c[nH]c2ccccc12)c1ccn(Cc2ccc(Cl)cc2)n1` was tested, and the “% of max PAR4-AP calcium response” value was “inactive”. For `COc1cc(OC)cc(-c2cn(Cc3ccccc3)c3ccccc23)c1`, the “% of max PAR4-AP calcium response” value was “inactive”. `Clc1ccc(-n2cc(-c3ccccc3)c3c(NCc4ccc5c(c4)OCO5)ncnc32)cc1` was tested, and the “% of max PAR4-AP calcium response” value was “inactive”. For `COc1ccc2c(c1)c(CC(=O)Nc1ccc(Cl)cn1)c(C)n2C(=O)c1ccc(Cl)cc1`, the “% of max PAR4-AP calcium response” value was “inactive”.
